Changes are numbered by the printed parent chain. Activity calls are given as the source filed them. No cut-off for these calls is given here. Where a SMILES comes first, the peptide text is derived from it. [ ]: non-standard residue; d: D form. NMeF = CN[C@@H](Cc1ccccc1)C(=O)O
How the values were obtained:
[1] = system: Substance-P receptor (Homo sapiens), P25103 [F264Y]; assay: Noncompetitive inhibition of human NK1 F264Y6.51 mutant receptor expressed in HEK293 cells assessed as decrease in SP1-induced [3H]IP accumulation after 20 mins; assay type: cell-based
Sequence of Substance-P receptor (Homo sapiens), P25103 [F264Y] (P25103 whole entry F264Y): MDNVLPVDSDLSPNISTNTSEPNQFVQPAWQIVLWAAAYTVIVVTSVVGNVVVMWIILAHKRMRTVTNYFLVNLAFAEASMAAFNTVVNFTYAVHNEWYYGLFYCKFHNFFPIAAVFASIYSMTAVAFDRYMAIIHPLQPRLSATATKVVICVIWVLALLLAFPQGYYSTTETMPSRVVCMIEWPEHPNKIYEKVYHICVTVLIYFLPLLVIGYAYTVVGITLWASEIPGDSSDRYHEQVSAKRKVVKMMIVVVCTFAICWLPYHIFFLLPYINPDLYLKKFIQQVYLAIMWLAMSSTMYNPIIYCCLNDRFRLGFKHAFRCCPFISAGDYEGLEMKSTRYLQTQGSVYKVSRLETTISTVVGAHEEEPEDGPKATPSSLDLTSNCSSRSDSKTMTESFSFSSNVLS

Substance-P receptor [2] = target: T1, Substance-P receptor (Homo sapiens, UniProt P25103); assay: Noncompetitive inhibition of wild type human NK1 receptor expressed in HEK293 cells assessed as decrease in SP1-induced [3H]IP accumulation after 20 mins; assay type: cell-based
T1 sequence (P25103 whole entry): as the sequence (P25103 whole entry F264Y) above, with Y264F counted along it

HEK293 [3] = assay: Selectivity ratio of Ki for wild type human NK3 receptor expressed in HEK293 cells to Ki for human NK3 Y315F6.51 mutant expressed in HEK293 cells; assay type: cell-based
Neuromedin-K receptor [4] = target: T2, Neuromedin-K receptor (Homo sapiens, UniProt P29371, Y315F); assay: Displacement of radioligand [3H]osanetant at human NK3 Y315F6.51 mutant expressed in HEK293 cells; assay type: cell-based
T2 sequence (P29371 whole entry Y315F): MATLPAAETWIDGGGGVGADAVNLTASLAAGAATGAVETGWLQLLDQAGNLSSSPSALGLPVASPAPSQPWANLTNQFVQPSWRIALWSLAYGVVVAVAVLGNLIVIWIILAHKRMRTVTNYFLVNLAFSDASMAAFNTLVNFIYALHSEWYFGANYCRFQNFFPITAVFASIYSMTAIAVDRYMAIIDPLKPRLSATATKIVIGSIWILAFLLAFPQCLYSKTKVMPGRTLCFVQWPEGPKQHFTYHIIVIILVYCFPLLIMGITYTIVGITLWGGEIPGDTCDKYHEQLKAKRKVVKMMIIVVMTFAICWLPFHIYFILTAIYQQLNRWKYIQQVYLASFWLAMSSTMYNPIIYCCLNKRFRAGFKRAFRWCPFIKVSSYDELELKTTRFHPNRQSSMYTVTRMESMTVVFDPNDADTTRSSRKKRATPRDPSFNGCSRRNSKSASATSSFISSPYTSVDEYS

Neuromedin-K receptor [5] = target: T3, Neuromedin-K receptor (Homo sapiens, UniProt P29371); assay: Displacement of [3H]osanetant from wild type human NK3 receptor expressed in HEK293 cells; assay type: cell-based
T3 sequence (P29371 whole entry): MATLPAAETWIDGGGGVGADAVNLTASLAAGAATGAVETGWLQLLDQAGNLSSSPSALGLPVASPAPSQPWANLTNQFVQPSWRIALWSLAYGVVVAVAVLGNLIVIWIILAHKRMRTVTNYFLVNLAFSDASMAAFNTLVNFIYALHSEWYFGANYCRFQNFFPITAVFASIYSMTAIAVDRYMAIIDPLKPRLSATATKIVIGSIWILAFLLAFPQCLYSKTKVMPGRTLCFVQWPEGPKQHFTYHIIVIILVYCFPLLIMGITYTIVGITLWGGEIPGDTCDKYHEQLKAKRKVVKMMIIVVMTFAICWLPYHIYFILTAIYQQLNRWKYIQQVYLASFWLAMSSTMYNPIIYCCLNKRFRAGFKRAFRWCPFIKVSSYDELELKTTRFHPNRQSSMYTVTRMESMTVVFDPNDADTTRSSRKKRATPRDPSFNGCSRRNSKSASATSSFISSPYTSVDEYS

Substance-P receptor [6] = target: T4, Substance-P receptor (Homo sapiens, UniProt P25103, F264Y); assay: Displacement of radioligand [3H]SP from human NK1 F264Y6.51 mutant expressed in HEK293 cells; assay type: cell-based
T4 sequence (P25103 whole entry F264Y): as the sequence (P25103 whole entry F264Y) above
Procedure, shortened: (§1)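 Membranes from transiently transfected HEK293 cells, 2.5 μg protein/well, in 50 mM HEPES pH 7.4 with 3 mM MnCl2, phosphoramidon, leupeptin and 0.04% BSA. 10 competitor concentrations (0.0003–10 μM), 90 min at rt. Nonspecific binding with 10 μM NK1 antagonist. Filtration, then scintillation counting. Ki by Cheng–Prusoff. Three experiments, each in duplicate.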

Substance-P receptor [7] = target: T1, Substance-P receptor; assay: Displacement of radioligand [3H]SP from wild type human NK1 receptor expressed in HEK293 cells; assay type: cell-based; procedure, shortened: as §1
Neuromedin-K receptor [8] = target: T2, Neuromedin-K receptor; assay: Competitive inhibition at human NK3 Y315F6.51 mutant expressed in HEK293 cells assessed as decrease in [MePhe7]NKB-induced [3H]IP accumulation after 20 mins; assay type: cell-based; conditions: read-out: pA2 (converted)
Procedure, shortened: (§2)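 HEK293 cells transiently expressing human NK3 WT or mutant, labeled with myo-[³H]inositol in LiCl buffer. Antagonist preincubated 20 min at 37 °C, then [MePhe⁷]NKB (0.01 nM–1 μM) added for 45 min at 37 °C. [³H]IP read by SPA beads. Schild analysis of EC50 shift and Emax depression across increasing antagonist concentrations gives pA2, slope and mode of antagonism.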

Neuromedin-K receptor [9] = target: T3, Neuromedin-K receptor; assay: Competitive inhibition at wild type human NK3 expressed in HEK293 cells assessed as decrease in [MePhe7]NKB-induced [3H]IP accumulation after 20 mins; assay type: cell-based; conditions: read-out: pA2 (converted); procedure, shortened: as §2
HEK293 [10] = assay: Selectivity ratio of Ki for human NK3 H316F mutant expressed in HEK293 cells to Ki for wild type human NK3 receptor expressed in HEK293 cells; assay type: cell-based
HEK293 [11] = assay: Selectivity ratio of Ki for human NK3 Y247W mutant expressed in HEK293 cells to Ki for wild type human NK3 receptor expressed in HEK293 cells; assay type: cell-based
HEK293 [12] = assay: Selectivity ratio of Ki for human NK3 Y247F mutant expressed in HEK293 cells to Ki for wild type human NK3 receptor expressed in HEK293 cells; assay type: cell-based
Neuromedin-K receptor [13] = target: T5, Neuromedin-K receptor (Homo sapiens, UniProt P29371, H316W); assay: Displacement of radioligand [3H]osanetant at human NK3 H316W mutant expressed in HEK293 cells; assay type: cell-based
T5 sequence (P29371 whole entry H316W): as the sequence (P29371 whole entry Y315F) above, with F315Y, H316W counted along it

Neuromedin-K receptor [14] = target: T6, Neuromedin-K receptor (Homo sapiens, UniProt P29371, H316F); assay: Displacement of radioligand [3H]osanetant at human NK3 H316F mutant expressed in HEK293 cells; assay type: cell-based
T6 sequence (P29371 whole entry H316F): as the sequence (P29371 whole entry Y315F) above, with F315Y, H316F counted along it

Neuromedin-K receptor [15] = target: T7, Neuromedin-K receptor (Homo sapiens, UniProt P29371, Y247W); assay: Displacement of radioligand [3H]osanetant at human NK3 Y247W mutant expressed in HEK293 cells; assay type: cell-based
T7 sequence (P29371 whole entry Y247W): as the sequence (P29371 whole entry Y315F) above, with Y247W, F315Y counted along it

Neuromedin-K receptor [16] = target: T8, Neuromedin-K receptor (Homo sapiens, UniProt P29371, Y247F); assay: Displacement of radioligand [3H]osanetant at human NK3 Y247F mutant expressed in HEK293 cells; assay type: cell-based
T8 sequence (P29371 whole entry Y247F): as the sequence (P29371 whole entry Y315F) above, with Y247F, F315Y counted along it

Neuromedin-K receptor [17] = target: T8, Neuromedin-K receptor; assay: Competitive inhibition at human NK3 Y247F5.38 mutant expressed in HEK293 cells assessed as decrease in [MePhe7]NKB-induced [3H]IP accumulation after 20 mins; assay type: cell-based; conditions: read-out: pA2 (converted)
[18] = system: T9, Neuromedin-K receptor (Homo sapiens), P29371 [H316W]; assay: Antagonist activity at human NK3 H316W6.52 mutant expressed in HEK293 cells assessed as decrease in [MePhe7]NKB-induced [3H]IP accumulation after 20 mins; assay type: functional, cell-based; procedure, shortened: as §2
T9 sequence (whole entry): T3 sequence (P29371 whole entry) with H316W

[19] = system: T10, Neuromedin-K receptor (Homo sapiens), P29371 [Y315F]; assay: Noncompetitive inhibition at human NK3 Y315F6.51 mutant expressed in HEK293 cells assessed as decrease in [MePhe7]NKB-induced [3H]IP accumulation after 20 mins; assay type: cell-based; procedure, shortened: as §2
T10 sequence (whole entry): T3 sequence (P29371 whole entry) with Y315F

Neuromedin-K receptor [20] = target: T3, Neuromedin-K receptor; assay: Agonist activity at wild type human NK3 receptor expressed in HEK293 cells assessed as [3H]IP accumulation after 45 mins; assay type: functional, cell-based
Procedure, shortened: (§3)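 Human NK3 (WT or point mutant) transiently transfected into HEK293 cells and labeled with 5 μCi/mL myo-[³H]inositol. Assay buffer HBSS/20 mM HEPES pH 7.4 with 8 mM LiCl. [MePhe⁷]NKB at 0.01 nM–1 μM for 45 min at 37 °C. Lysis in 20 mM formic acid; [³H]IP captured on yttrium silicate SPA beads. EC50 and Hill slope from a four-parameter fit. Emax given as % of the WT fitted maximum from the same day.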

Substance-P receptor [21] = target: T1, Substance-P receptor; assay: Binding affinity at human NK1 receptor
Neuromedin-K receptor [22] = target: T5, Neuromedin-K receptor; assay: Agonist activity at human NK3 H316W mutant expressed in HEK293 cells assessed as [3H]IP accumulation after 45 mins; assay type: functional, cell-based; procedure, shortened: as §3
Neuromedin-K receptor [23] = target: T6, Neuromedin-K receptor; assay: Agonist activity at human NK3 H316F mutant expressed in HEK293 cells assessed as [3H]IP accumulation after 45 mins; assay type: functional, cell-based; procedure, shortened: as §3
Neuromedin-K receptor [24] = target: T7, Neuromedin-K receptor; assay: Agonist activity at human NK3 Y247W mutant expressed in HEK293 cells assessed as [3H]IP accumulation after 45 mins; assay type: functional, cell-based; procedure, shortened: as §3
Neuromedin-K receptor [25] = target: T11, Neuromedin-K receptor (Homo sapiens, UniProt P29371, Y247A); assay: Agonist activity at human NK3 Y247A mutant expressed in HEK293 cells assessed as [3H]IP accumulation after 45 mins; assay type: functional, cell-based; procedure, shortened: as §3
T11 sequence (P29371 whole entry Y247A): as the sequence (P29371 whole entry Y315F) above, with Y247A, F315Y counted along it

Neuromedin-K receptor [26] = target: T8, Neuromedin-K receptor; assay: Agonist activity at human NK3 Y247F mutant expressed in HEK293 cells assessed as [3H]IP accumulation after 45 mins; assay type: functional, cell-based; procedure, shortened: as §3
Substance-P receptor [27] = target: T4, Substance-P receptor; assay: Partial noncompetitive inhibition of human F264Y6.51 mutant expressed in HEK293 cells assessed as decrease in SP1-induced [3H]IP accumulation after 20 mins; assay type: cell-based; conditions: read-out: pA2 (converted)
[28] = system: T10, Neuromedin-K receptor (Homo sapiens), P29371 [Y315F]; assay: Antagonist activity at human NK3 Y315F6.51 mutant expressed in HEK293 cells assessed as decrease in [MePhe7]NKB-induced [3H]IP accumulation at 10 nM after 20 mins; assay type: functional, cell-based
[29] = target: T12, Neuromedin-K receptor (Homo sapiens) (UniProt P29371); assay: Noncompetitive inhibition at wild type human NK3 expressed in HEK293 cells assessed as decrease in [MePhe7]NKB-induced [3H]IP accumulation after 20 mins; assay type: cell-based; procedure, shortened: as §2
T12 sequence (whole entry): T3 sequence (P29371 whole entry)

Neuromedin-K receptor [30] = target: T11, Neuromedin-K receptor; assay: Binding affinity to human NK3 Y247A mutant expressed in HEK293 cells
Substance-P receptor [31] = target: T1, Substance-P receptor

| SMILES | inhibition [1] | inhibition (Substance-P receptor [2]) | Ratio Ki (HEK293 [3]) | Ki (Neuromedin-K receptor [4]) [nM] | Ki (Neuromedin-K receptor [5]) [nM] | Ki (Substance-P receptor [6]) [nM] | Ki (Substance-P receptor [7]) [nM] | Kb (Neuromedin-K receptor [8]) [nM] | Kb (Neuromedin-K receptor [9]) [nM] | inhibition [19] | also measured |
| --- | --- | --- | --- | --- | --- | --- | --- | --- | --- | --- | --- |
| Cc1cc(F)ccc1-c1cc(N2CCC3(CC2)OCCS3(=O)=O)ncc1N(C)C(=O)C(C)(C)c1cc(C(F)(F)F)cc(C(F)(F)F)c1 | Active | Active | 3.5 | 1 | 3.5 | 1.7 | 1.4 | 37.2 | 97.7 |  |  |
| Cc1cc(F)ccc1-c1cc(N2CC[C@H](O)C2)ncc1N(C)C(=O)C(C)(C)c1cc(C(F)(F)F)cc(C(F)(F)F)c1 | Active | Active | 4.8 | 2.5 | 11.9 | 2.1 | 1.3 | 20.9 | 120 |  |  |
| Cc1cc(F)ccc1-c1cc(N2CCN(S(C)(=O)=O)[C@@H](C)C2)ncc1N(C)C(=O)C(C)(C)c1cc(C(F)(F)F)cc(C(F)(F)F)c1 | Active | Active | 8.5 | 0.2 | 1.7 | 0.5 | 0.3 |  | 16.2 | Active | Ratio Ki (HEK293 [10]): 11.6; Ratio Ki (HEK293 [11]): 3; Ratio Ki (HEK293 [12]): 1.1; Ki (Neuromedin-K receptor [13]): > 10000 nM; Ki (Neuromedin-K receptor [14]): 19.7 nM; Ki (Neuromedin-K receptor [15]): 5.1 nM; Ki (Neuromedin-K receptor [16]): 1.8 nM; Kb (Neuromedin-K receptor [17]): 47.9 nM; Activity [18]: inactive |
| Cc1cc(F)ccc1-c1cc(N2CCN(S(C)(=O)=O)CC2)ncc1N(C)C(=O)C(C)(C)c1cc(C(F)(F)F)cc(C(F)(F)F)c1 | Active | Active | 3.4 | 0.7 | 2.4 | 1.4 | 0.4 | 2.45 | 123 |  |  |
| CSCC[C@H](NC(=O)[C@H](CC(C)C)NC(=O)CNC(=O)[C@H](Cc1ccccc1)N(C)C(=O)[C@H](Cc1ccccc1)NC(=O)[C@H](Cc1ccccc1)NC(=O)[C@H](CC(=O)O)NC(=O)[C@H](Cc1cnc[nH]1)NC(=O)[C@H](CCSC)NC(=O)[C@@H](N)CC(=O)O)C(N)=O (H-DMHDFF[NMeF]GLM-NH2) |  |  |  |  |  |  |  |  |  |  | EC50 (Neuromedin-K receptor [20]): 0.71 nM; Ki (Substance-P receptor [21]): > 10000 nM; EC50 (Neuromedin-K receptor [22]): 3.48 nM; EC50 (Neuromedin-K receptor [23]): Not Active; EC50 (Neuromedin-K receptor [24]): Not Active; EC50 (Neuromedin-K receptor [25]): Not Active; EC50 (Neuromedin-K receptor [26]): 2.22 nM |
| Cc1cc(F)ccc1-c1cc(N2CCC[C@H]2CO)ncc1N(C)C(=O)C(C)(C)c1cc(C(F)(F)F)cc(C(F)(F)F)c1 |  | Active | 2.5 | 0.6 | 1.5 | 2.8 | 1.4 |  |  | Active | Kb (Substance-P receptor [27]): 39.8 nM; Activity [28]: Active; inhibition [29]: Active |
| [3H]c1cccc(C2(N(C)C(C)=O)CCN(CCC[C@]3(c4ccc(Cl)c(Cl)c4)CCCN(C(=O)c4ccccc4)C3)CC2)c1 |  |  |  |  |  |  |  |  |  |  | Kd (Neuromedin-K receptor [30]): Not Active |
| C[C@@H](O[C@H]1OCCN(Cc2n[nH]c(=O)[nH]2)[C@H]1c1ccc(F)cc1)c1cc(C(F)(F)F)cc(C(F)(F)F)c1 [APREPITANT] |  | Active |  |  | 454 |  |  |  |  |  | T1/2 (Substance-P receptor [31]): 2.57 h |
| Cc1cc(F)ccc1-c1cc(N2CCN(S(C)(=O)=O)C[C@H]2CO)ncc1N(C)C(=O)C(C)(C)c1cc(C(F)(F)F)cc(C(F)(F)F)c1 |  | Active | 2 | 0.6 | 1.2 | 1.3 | 0.7 |  |  | Active | Kb (Substance-P receptor [27]): 17 nM; Activity [28]: Active; inhibition [29]: Active |
| COc1ccccc1CN[C@H]1C2CCN(CC2)[C@H]1C(c1ccccc1)c1ccccc1 [CP-96345] |  |  |  |  | > 10000 |  |  |  |  |  |  |
